In ChEMBL document CHEMBL1125411, “Effect of the 7-amino substituent on the inhibitory potency of mechanism-based isocoumarin inhibitors for porcine pancreatic and human neutrophil elastases: a 1.85-A X-ray structure of the complex between porcine pancreatic elastase and 7-[(N-tosylphenylalanyl)amino]-4-chloro-3- methoxyisocoumarin” (J Med Chem, 1992):

Legend:
[1] = target: T1, Neutrophil elastase (Homo sapiens) (UniProt P08246); test: Inactivation of human leukocyte (neutrophil) elastase (HLE)(HNE) as rate constant; type: functional
T1 sequence (whole entry): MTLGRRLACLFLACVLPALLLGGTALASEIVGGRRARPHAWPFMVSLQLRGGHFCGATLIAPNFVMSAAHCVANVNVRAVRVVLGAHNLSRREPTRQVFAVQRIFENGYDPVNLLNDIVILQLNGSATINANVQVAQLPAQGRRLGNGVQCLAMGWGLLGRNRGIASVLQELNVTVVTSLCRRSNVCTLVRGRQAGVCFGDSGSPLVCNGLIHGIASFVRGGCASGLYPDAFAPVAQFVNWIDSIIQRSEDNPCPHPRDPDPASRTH
How it was run: (§1)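 HNE (0.1–2.0 μM) in 0.1 M Hepes, 0.5 M NaCl, pH 7.5, 25 °C, was incubated with inhibitor added from Me2SO (final 8–12% v/v). Timed aliquots were diluted 40–200-fold into MeO-Suc-Ala-Ala-Pro-Val-NA (0.1–0.125 mM), and residual activity was read at 410 nm. kobs came from ln(vt/v0) vs time and is reported as kobs/[I]. Very fast cases are lower limits.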

[2] = target: Pancreatic elastase (Sus scrofa) (UniProt P08419+P00772); test: Inactivation of porcine pancreatic elastase (PPE) expressed as rate constant.; type: functional
How it was run: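 PPE (0.1–2.0 μM) was incubated with inhibitor in 0.1 M Hepes, 0.5 M NaCl, pH 7.5, at 25 °C; inhibitor was added in Me2SO to a final 8–12% v/v. Aliquots taken over time were diluted 40–200-fold into Suc-Ala-Ala-Ala-NA (0.6–1.2 mM), with 4-nitroanilide release followed at 410 nm. First-order kobs came from ln(vt/v0) vs time and is given as kobs/[I].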

[3] = target: T1, Neutrophil elastase (Homo sapiens); test: Compound was tested for the inactivation of human leukocyte (neutrophil) elastase(HLE)(HNE) expressed as rate constant; type: functional; how it was run: as §1
[4] = test system: Pancreatic elastase (Sus scrofa); test: Compound was tested for the inactivation of porcine pancreatic elastase(PPE) expressed as rate constant
[5] = target: T1, Neutrophil elastase (Homo sapiens); test: Inactivation of human leukocyte (neutrophil) elastase(HLE)(HNE) as rate constant; how it was run: as §1

Structure (SMILES): COC(=O)CCCC(=O)Nc1ccc2c(Cl)c(OC)oc(=O)c2c1
- kobs/[I] (second-order inactivation rate constant) [1]: 54000 M⁻¹ s⁻¹
- second-order inactivation rate constant (kobs/[I]) [2]: 2800 M⁻¹ s⁻¹

Structure (SMILES): COc1oc(=O)c2cc(NC(=O)C(NS(=O)(=O)c3ccc(C)cc3)c3ccccc3)ccc2c1Cl (centres undefined)
- kobs/[I] (second-order inactivation rate constant) [1]: 84000 M⁻¹ s⁻¹
- second-order inactivation rate constant (kobs/[I]) [2]: 1500 M⁻¹ s⁻¹

Structure (SMILES): COc1oc(=O)c2cc(NC(=O)OCc3ccccc3)ccc2c1Cl
- kobs/[I] (second-order inactivation rate constant) [1]: 71000 M⁻¹ s⁻¹
- second-order inactivation rate constant (kobs/[I]) [2]: 260 M⁻¹ s⁻¹

Structure (SMILES): COc1oc(=O)c2cc(NC(=O)CCCC(=O)O)ccc2c1Cl
- kobs/[I] (second-order inactivation rate constant) [1]: 51000 M⁻¹ s⁻¹
- second-order inactivation rate constant (kobs/[I]) [2]: 900 M⁻¹ s⁻¹

Structure (SMILES): COc1oc(=O)c2cc(NC(=O)C(c3ccccc3)c3ccccc3)ccc2c1Cl
- kobs/[I] (second-order inactivation rate constant) [1]: 52000 M⁻¹ s⁻¹
- second-order inactivation rate constant (kobs/[I]) [2]: 20 M⁻¹ s⁻¹

Structure (SMILES): COC(=O)Nc1cccc(C(=O)Nc2ccc3c(Cl)c(OC)oc(=O)c3c2)c1
- kobs/[I] (second-order inactivation rate constant) [1]: 100000 M⁻¹ s⁻¹
- second-order inactivation rate constant (kobs/[I]) [2]: 2500 M⁻¹ s⁻¹

Structure (SMILES): COc1oc(=O)c2cc(N=C=O)ccc2c1Cl
- k obs / 1 [3]: 9200 M⁻¹ s⁻¹
- second-order inactivation rate constant (kobs/[I]) [2]: 650 M⁻¹ s⁻¹
- [I] [4]: 8.3 µM

Structure (SMILES): CCOC(=O)Nc1ccc2c(Cl)c(OC)oc(=O)c2c1
- kobs/[I] (second-order inactivation rate constant) [1]: 47000 M⁻¹ s⁻¹
- second-order inactivation rate constant (kobs/[I]) [2]: 2000 M⁻¹ s⁻¹

Structure (SMILES): COc1oc(=O)c2cc(NC(=O)C(Cc3ccccc3)NS(=O)(=O)c3ccc(C)cc3)ccc2c1Cl (centres undefined)
- kobs/[I] (second-order inactivation rate constant) [1]: 200000 M⁻¹ s⁻¹
- second-order inactivation rate constant (kobs/[I]) [2]: 6500 M⁻¹ s⁻¹

Structure (SMILES): COC(=O)c1ccccc1C(=O)Nc1ccc2c(Cl)c(OC)oc(=O)c2c1
- second-order inactivation rate constant (kobs/[I]) [2]: 7100 M⁻¹ s⁻¹

Structure (SMILES): COc1oc(=O)c2cc(NC(=O)Nc3ccccc3)ccc2c1Cl
- kobs/[I] (second-order inactivation rate constant) [1]: 49000 M⁻¹ s⁻¹
- second-order inactivation rate constant (kobs/[I]) [2]: 7300 M⁻¹ s⁻¹

Structure (SMILES): COC(=O)CCC(=O)Nc1ccc2c(Cl)c(OC)oc(=O)c2c1
- kobs/[I] (second-order inactivation rate constant) [1]: 43000 M⁻¹ s⁻¹
- second-order inactivation rate constant (kobs/[I]) [2]: 2200 M⁻¹ s⁻¹

Structure (SMILES): COc1oc(=O)c2cc(NC(=O)CCc3ccccc3)ccc2c1Cl
- kobs/[I] (second-order inactivation rate constant) [1]: 66000 M⁻¹ s⁻¹
- second-order inactivation rate constant (kobs/[I]) [2]: 3100 M⁻¹ s⁻¹

Structure (SMILES): COc1oc(=O)c2cc(NC(=O)C(CC(C)C)NS(=O)(=O)c3ccc(C)cc3)ccc2c1Cl (centres undefined)
- kobs/[I] (second-order inactivation rate constant) [1]: 54000 M⁻¹ s⁻¹
- second-order inactivation rate constant (kobs/[I]) [2]: 6300 M⁻¹ s⁻¹

Structure (SMILES): COc1oc(=O)c2cc(NC(=O)C(NS(=O)(=O)c3ccc(C)cc3)C(C)C)ccc2c1Cl (centres undefined)
- kobs/[I] (second-order inactivation rate constant) [1]: 36000 M⁻¹ s⁻¹
- second-order inactivation rate constant (kobs/[I]) [2]: 1300 M⁻¹ s⁻¹

Structure (SMILES): COc1oc(=O)c2cc(NC(=O)CC(c3ccccc3)c3ccccc3)ccc2c1Cl
- kobs/[I] (second-order inactivation rate constant) [1]: 130000 M⁻¹ s⁻¹
- second-order inactivation rate constant (kobs/[I]) [2]: 2400 M⁻¹ s⁻¹

Structure (SMILES): COc1oc(=O)c2cc(NC(=O)c3ccccc3C(=O)O)ccc2c1Cl
- kobs/[I] (second-order inactivation rate constant) [1]: 52000 M⁻¹ s⁻¹
- second-order inactivation rate constant (kobs/[I]) [2]: 2700 M⁻¹ s⁻¹

Structure (SMILES): COc1oc(=O)c2cc(NC(=O)N(CCc3ccccc3)Cc3ccccc3)ccc2c1Cl
- kobs/[I] (second-order inactivation rate constant) [1]: 12000 M⁻¹ s⁻¹
- second-order inactivation rate constant (kobs/[I]) [2]: 17 M⁻¹ s⁻¹

Structure (SMILES): COc1oc(=O)c2cc(NC(=O)Oc3ccccc3)ccc2c1Cl
- k obs / 1 [5]: 13000 M⁻¹ s⁻¹
- second-order inactivation rate constant (kobs/[I]) [2]: 850 M⁻¹ s⁻¹
- [I] [4]: 8.8 µM

Structure (SMILES): COc1oc(=O)c2cc(NC(C)=O)ccc2c1Cl
- kobs/[I] (second-order inactivation rate constant) [1]: 30000 M⁻¹ s⁻¹
- second-order inactivation rate constant (kobs/[I]) [2]: 2300 M⁻¹ s⁻¹

Structure (SMILES): COc1oc(=O)c2cc(NC(=O)Cc3ccccc3)ccc2c1Cl
- kobs/[I] (second-order inactivation rate constant) [1]: 37000 M⁻¹ s⁻¹
- second-order inactivation rate constant (kobs/[I]) [2]: 2000 M⁻¹ s⁻¹

Structure (SMILES): COc1oc(=O)c2cc(NC(=O)OCC3c4ccccc4-c4ccccc43)ccc2c1Cl
- k obs / 1 [3]: 10000 M⁻¹ s⁻¹
- second-order inactivation rate constant (kobs/[I]) [2]: 20 M⁻¹ s⁻¹
- [I] [4]: 600 µM

Structure (SMILES): COc1oc(=O)c2cc(NC(=O)C(F)(F)C(F)(F)C(F)(F)F)ccc2c1Cl
- kobs/[I] (second-order inactivation rate constant) [1]: 47000 M⁻¹ s⁻¹
- second-order inactivation rate constant (kobs/[I]) [2]: 1100 M⁻¹ s⁻¹

Structure (SMILES): COc1oc(=O)c2cc(NC(=O)C(C)NS(=O)(=O)c3ccc(C)cc3)ccc2c1Cl (centres undefined)
- kobs/[I] (second-order inactivation rate constant) [1]: 55000 M⁻¹ s⁻¹
- second-order inactivation rate constant (kobs/[I]) [2]: 2500 M⁻¹ s⁻¹

Structure (SMILES): COc1oc(=O)c2cc(NC(=O)CC(CC(=O)O)c3ccccc3)ccc2c1Cl (centres undefined)
- kobs/[I] (second-order inactivation rate constant) [1]: 66000 M⁻¹ s⁻¹
- second-order inactivation rate constant (kobs/[I]) [2]: 100 M⁻¹ s⁻¹

Structure (SMILES): COc1oc(=O)c2cc(NC(=O)CCC(=O)O)ccc2c1Cl
- kobs/[I] (second-order inactivation rate constant) [1]: 9500 M⁻¹ s⁻¹
- second-order inactivation rate constant (kobs/[I]) [2]: 900 M⁻¹ s⁻¹
